Tests used:
[1] = tested on: Cladosporium cladosporioides; test: Antifungal activity against Cladosporium cladosporioides after 72 hrs; format: functional
In short: (§1)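 TLC bioautography: compounds applied to TLC plates, sprayed with a fungal spore suspension in glucose and salt solution, incubated 72 h in darkness in a moistened chamber at 25 °C. Clear inhibition zones against a dark background read as the minimum amount (µg) inhibiting growth on the plate. Strains: C. cladosporioides SPC 140, C. sphaerospermum SPC 491. Nystatin and miconazole positive controls; ampicillin and chloramphenicol negative controls.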

[2] = tested on: Cladosporium sphaerospermum; test: Antifungal activity against Cladosporium sphaerospermum after 72 hrs; format: functional; in short: as §1

Question: Which results are given for CC(=O)OC(C)(C)CNC(=O)/C=C/C=C/c1ccc2c(c1)OCO2 [CORCOVADINE]?
Answer: MIC [1]: 1 µg; MIC [2]: 1 µg

Question: What does the source list for CC(=O)OC(C)(C)CNC(=O)/C=C\C=C/c1ccc2c(c1)OCO2 [ISOCORCOVADINE]?
Answer: MIC [1]: 2.5 µg; MIC [2]: 1 µg

Question: For CC(C)CNC(=O)/C=C\C=C/c1ccc2c(c1)OCO2 [ISOPIPERLONGUMININE], which MIC [1] is on record?
Answer: 0.25 µg

Question: And the MIC [2]?
Answer: 0.25 µg

Question: What does the source list for Clc1ccc(COC(Cn2ccnc2)c2ccc(Cl)cc2Cl)c(Cl)c1 (stereo not drawn) [MICONAZOLE]?
Answer: MIC [1]: 1 µg; MIC [2]: 1 µg

Question: How did the MIC [1] turn out when CC(C)CNC(=O)/C=C/C=C/c1ccc2c(c1)OCO2 [PIPERLONGUMININE] was run?
Answer: 1 µg

Question: And the MIC [2]?
Answer: 1 µg

Question: For COc1c(OC)c(OC)c2c3c(cc4ccccc42)NC(=O)c13 [PIPEROLACTAM C], which MIC [1] is on record?
Answer: 5 µg

Question: And the MIC [2]?
Answer: 50 µg

Question: What does the source list for COc1ccc(C/C=C/C=C/C(=O)NCC(C)C)cc1 [PIPEROVATINE]?
Answer: MIC [1]: 1 µg; MIC [2]: 1 µg

Question: CC(C)CNC(=O)/C=C/C=C\c1ccc2c(c1)OCO2 [SCUTIFOLAMIDE A] was tested. Which MIC [1] did it give?
Answer: 5 µg

Question: And the MIC [2]?
Answer: 5 µg

Question: With NYSTATIN as the compound, how does the MIC [1] read?
Answer: 1 µg

Question: And the MIC [2]?
Answer: 1 µg

From ChEMBL document CHEMBL1141427, “Antifungal amides from Piper scutifolium and Piper hoffmanseggianum” (2007)
